Active and inactive are the calls of the source. No cut-off for these calls is given here. Numbered stars: 1 amine (or outer) side, 2 acyl side, 3 side chain; on linkers, the order of the positions; unused ones are H or OH. Square brackets hold non-standard residues; d marks the D form. Peptide text beside a SMILES is read from it. X1 = O=C([C@@H]1Cc2nc[nH]c2CN1[*:1])[*:2]; Tic = O=C(O)[C@@H]1Cc2ccccc2CN1
Tests used:
[1] = target: T1, Type-1 angiotensin II receptor (Homo sapiens) (UniProt P30556); test: Displacement of [3H]valsartan from human recombinant AT1 receptor expressed in CHO cells at 10 uM after 40 mins by liquid scintillation counting; type: cell-based
T1 sequence (whole entry): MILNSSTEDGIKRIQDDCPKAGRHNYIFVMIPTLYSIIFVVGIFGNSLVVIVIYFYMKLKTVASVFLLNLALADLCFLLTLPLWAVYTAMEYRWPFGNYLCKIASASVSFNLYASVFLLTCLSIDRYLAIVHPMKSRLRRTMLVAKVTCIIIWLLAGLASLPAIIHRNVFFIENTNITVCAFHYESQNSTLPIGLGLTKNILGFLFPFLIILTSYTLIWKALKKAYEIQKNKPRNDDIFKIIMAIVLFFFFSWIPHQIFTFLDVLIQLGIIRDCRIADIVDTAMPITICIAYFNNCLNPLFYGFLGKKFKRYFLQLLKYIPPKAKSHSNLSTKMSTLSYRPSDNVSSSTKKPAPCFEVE
Summary of the method: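 Intact CHO-AT1 cells, human AT1 receptor stably expressed, prewashed in PBS, then 15 min in DMEM at 37 °C. Test agent at 10^-5 M with [3H]Valsartan (final 1.5 nM) for 40 min at 37 °C. Nonspecific binding with 1 μM Candesartan. Specific binding reported as percent of control, binding in medium only. Cell-bound radioactivity solubilized in 0.2 M NaOH and counted.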

[2] = Metabolic stability in CHOK1 cells harboring endogenous IRAP at 0.1 to 10000 nM pretreated for 40 mins by [3H]angiotensin 4 competition binding assay in absence of chelator EDTA and 1, 10-phenantroline; type: ADME, cell-based, Cricetulus griseus; conditions: chinese hamster, cho-k1, 40 min, 10 µM
Summary of the method: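 Membrane homogenates of CHO-K1 cells carrying endogenous IRAP, equivalent to 4×10^5 cells, in 50 mM Tris-HCl pH 7.4 assay buffer. Preincubated 40 min at 37 °C with compound, no chelator added. [3H]Ang IV (final 3 nM) then added for 30 min at 37 °C. Nonspecific binding with 10 μM Ang IV. Filtered on BSA-presoaked GF/B filters and counted. Specific binding given as percent of control.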

[3] = target: T2, Type-1 angiotensin II receptor (Homo sapiens, UniProt P30556); test: Displacement of [3H]valsartan from human recombinant AT1 receptor expressed in CHO cells after 40 mins by liquid scintillation counting; type: cell-based
T2 sequence (P30556 whole entry): T1 sequence (whole entry)
Summary of the method: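 CHO cells stably expressing human AT1 receptor, washed twice in PBS at room temperature, then 15 min in DMEM at 37 °C. Competition with [3H]Valsartan (final 1.5 nM) over a full dose range for 40 min at 37 °C. Nonspecific binding defined with 1 μM Candesartan. Cells washed 3× in cold PBS and lysed in 0.2 M NaOH before scintillation counting. IC50 by nonlinear regression, Ki by Cheng–Prusoff.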

Structure (SMILES) | Activity [1] | Stability [2] | Ki [3]
CC[C@H](C)[C@H](NC(=O)[C@H](Cc1ccc(O)cc1)NC(=O)[C@@H](N)C(C)C)C(=O)N1Cc2ccccc2C[C@H]1C(=O)N1CCC[C@H]1C(=O)N[C@@H](Cc1ccccc1)C(=O)O (H-VYI[Tic]PF-OH) | inactive |  | 
CC[C@H](C)[C@H](NC(=O)[C@H](Cc1ccc(O)cc1)NC(=O)[C@@H](N)C(C)C)C(=O)N1Cc2[nH]cnc2C[C@H]1C(=O)N1CCC[C@H]1C(=O)N[C@@H](Cc1ccccc1)C(=O)O (H-VYI[X1]PF-OH) | inactive |  | 
CC[C@H](C)[C@H](NC(=O)[C@H](Cc1ccc(O)cc1)NC(=O)[C@@H](CN)C(C)C)C(=O)N[C@H]1Cc2c([nH]c3ccccc23)CN(CC(=O)N[C@@H](Cc2ccccc2)C(=O)O)C1=O | inactive | Stable | 
CC[C@H](C)[C@H](NC(=O)[C@H](Cc1ccc(O)cc1)NC(=O)[C@@H](N)C(C)C)C(=O)N[C@H]1Cc2c([nH]c3ccccc23)CN(CC(=O)N[C@@H](Cc2ccccc2)C(=O)O)C1=O | inactive | Unstable | 

More lines, now with the values ahead:

Activity [1] | Stability [2] | Ki [3] | Structure (SMILES)
inactive | Unstable |  | CC[C@H](C)[C@H](NC(=O)[C@H](Cc1ccc(O)cc1)NC(=O)[C@@H](N)C(C)C)C(=O)N[C@H]1Cc2ccccc2CN(CC(=O)N[C@@H](Cc2ccccc2)C(=O)O)C1=O
Active | Stable | 141 nM | CC[C@H](C)[C@H](NC(=O)[C@H](Cc1ccc(O)cc1)NC(=O)[C@@H](CN)C(C)C)C(=O)N[C@H]1Cc2ccccc2CN(CC(=O)N[C@@H](Cc2ccccc2)C(=O)O)C1=O

— ChEMBL document CHEMBL1154281 (J Med Chem, 2009)
